Reference: ChEMBL document CHEMBL1122251, “4-(Aminoalkyl)-7-hydroxy-2(3H)-indolones, a novel class of potent presynaptic dopamine receptor agonists” (J Med Chem, 1983)

Key:
Dopamine receptor [1] = assay: Tested in vitro for dopamine agonist activity in rabbit ear artery after at a dose of 3 ug/kg; assay type: functional, tissue-based, Oryctolagus cuniculus
Summary of the method: (§1)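 Isolated perfused rabbit ear artery preparation, used to assess activation of presynaptic dopamine receptors.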

Canis familiaris [2] = assay: Tested in vivo for change in heart rate (HR) in dog after intravenous dose of 300 ug/kg; assay type: functional, Canis lupus familiaris
Canis familiaris [3] = assay: Tested in vivo for change in maximal arterial pressure (MAP) in dog after intravenous dose of 300 ug/kg; assay type: functional, Canis lupus familiaris, Artery
Summary of the method: (§2)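 Mean arterial blood pressure was recorded in dogs (N = 2) given the hydrobromide salt by intravenous infusion, dosed as (μg/kg)/min. Values are percent change from the control reading taken just before infusion. The minimum change counted as significant (p < 0.05) was ±5.2%.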

Canis familiaris [4] = assay: Tested in vivo for change in maximal arterial pressure (MAP) in dog after intravenous dose of 3 ug/kg; assay type: functional, Canis lupus familiaris, Artery; summary of the method: as §2
Canis familiaris [5] = assay: Tested in vivo for change in heart rate (HR) in dog after intravenous dose of 3 ug/kg; assay type: functional, Canis lupus familiaris
Canis familiaris [6] = assay: Tested in vivo for change in maximal arterial pressure (MAP) in dog after intravenous dose of 30 ug/kg; assay type: functional, Canis lupus familiaris, Artery; summary of the method: as §2
Canis familiaris [7] = assay: Tested in vivo for change in heart rate (HR) in dog after intravenous dose of 30 ug/kg; assay type: functional, Canis lupus familiaris
Canis familiaris [8] = assay: Tested in vivo for change in maximal arterial pressure (MAP) in dog after intravenous dose of 30 mg/kg; assay type: functional, Canis lupus familiaris, Artery
Canis familiaris [9] = assay: Tested in vivo for change in maximal arterial pressure (MAP) in dog after intravenous dose of 30 (ug/kg)/min
Canis familiaris [10] = assay: Tested in vivo for change in heart rate(HR) in dog after intravenous dose of 3 mg/kg; assay type: functional, Canis lupus familiaris
Dopamine receptor [11] = assay: Tested in vitro for dopamine agonist activity in rabbit ear artery after at a dose of 3 mg/kg; assay type: functional, Oryctolagus cuniculus; summary of the method: as §1
Dopamine receptor [12] = assay: Tested in vitro for dopamine agonist activity in rabbit ear artery after at a dose of 0.3 mg/kg; assay type: functional, Oryctolagus cuniculus; design: dose 0.3 mg/kg
Canis familiaris [13] = assay: Tested in vivo for change in heart rate (HR) in dog after intravenous dose of 30 (ug/kg)/min

`NCCc1ccc(O)c2c1CC(=O)N2` gave an EC50 (Dopamine receptor [1]) of 116 nM, a Change (Canis familiaris [2]) of -15.8% and a Change (Canis familiaris [3]) of 62.6%. The Change (Canis familiaris [4]) was -10.6%, the Change (Canis familiaris [5]) was -2.9% and the Change (Canis familiaris [6]) was -16.1%. The Change (Canis familiaris [7]) was -2.9%.

Work on `CCCN(CCC)CCc1ccc(O)c(O)c1` yielded a Change (Canis familiaris [8]) of -17.7%, a Change (Canis familiaris [9]) of -21.9% and a Change (Canis familiaris [10]) of 1.5%. The EC50 (Dopamine receptor [11]) was 80 nM.

Compound `C=CCN1CCc2c(cc(O)c(O)c2Cl)C(c2ccc(O)cc2)C1` (stereo unspecified) has an EC50 (Dopamine receptor [12]) of 122 nM.

For `CCCN(CCC)CCc1ccc(O)c2c1CC(=O)N2` [SKF-89124A], the Change (Canis familiaris [8]) was 28.4%, the Change (Canis familiaris [9]) was 28.4% and the Change (Canis familiaris [13]) was -6.9%. For the same compound, the EC50 (Dopamine receptor [12]) was 1.8 nM.
